Measurements from ChEMBL document CHEMBL4480384, “Benzo[d]thiazol-2(3H)-ones as new potent selective CB2 agonists with anti-inflammatory properties” (Eur J Med Chem, 2019).
Values after ≈ are worked out from the molar mass of the structure shown.

target: T1, Cannabinoid receptor 2 (Homo sapiens, UniProt P34972); assay: Displacement of [3H]-CP-55940 from human CB2 receptor expressed in CHO cell membranes after 1 hr by beta-counting analysis; details: not given
T1 sequence (P34972 whole entry): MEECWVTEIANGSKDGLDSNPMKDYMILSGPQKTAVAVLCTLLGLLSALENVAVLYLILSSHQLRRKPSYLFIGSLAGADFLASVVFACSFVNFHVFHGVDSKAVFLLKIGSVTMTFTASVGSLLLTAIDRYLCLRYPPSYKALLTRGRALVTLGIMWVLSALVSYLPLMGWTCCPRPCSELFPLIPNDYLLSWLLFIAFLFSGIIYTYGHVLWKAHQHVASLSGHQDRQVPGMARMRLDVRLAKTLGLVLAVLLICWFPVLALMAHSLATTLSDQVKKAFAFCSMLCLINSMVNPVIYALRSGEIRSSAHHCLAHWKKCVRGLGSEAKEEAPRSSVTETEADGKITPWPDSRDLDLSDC

Structure (SMILES)	Ki [nM]
CCCCCn1c(=O)sc2cc(C(=O)NC34CC5CC(CC(C5)C3)C4)ccc21	> 1000
CCCCCn1c(=O)sc2cc(C(=O)C34CC5CC(CC(C5)C3)C4)ccc21	13.5
CCCCn1c(=O)sc2cc(C(=O)C34CC5CC(CC(C5)C3)C4)ccc21	26
CCCCCn1c(=O)sc2ccc(C(=O)C34CC5CC(CC(C5)C3)C4)cc21	526
CCCCCn1c(=O)sc2ccc(C(=O)C3CCCCC3)cc21	> 1000
CCCCCn1c(=O)sc2cc(NC(=O)C34CC5CC(CC(C5)C3)C4)ccc21	> 1000
CCCCCn1c(=O)sc2cc(C(=O)C3CCCCC3)ccc21	49.5
CCCCCn1c(=O)sc2cc(C(=O)C3C(C)(C)C3(C)C)ccc21	> 1000
CCCCCn1c(=O)oc2cc(C(=O)C3C(C)(C)C3(C)C)ccc21	> 1000
CCCCCn1c(=O)sc2ccc(C(=O)C3C(C)(C)C3(C)C)cc21	> 1000
CCCCCn1c(=O)oc2cc(C(=O)C34CC5CC(CC(C5)C3)C4)ccc21	> 1000
CC(Cn1c(=O)sc2cc(C(=O)C34CC5CC(CC(C5)C3)C4)ccc21)N(C)C (centres undefined)	506
CCCCCn1c(=O)sc2cc(CC34CC5CC(CC(C5)C3)C4)ccc21	144

tested on: Mus musculus; assay: Anti-inflammatory activity in C57BL6 mouse model of DSS-induced acute colitis assessed reduction in MPO activity at 10 mg/kg, ip measured on day 9 relative to control; type: functional; details: 216 h
Method in brief: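 DSS-colitis C57BL6 mice were dosed ip at 10 mg/kg daily in hydroxypropyl-β-cyclodextrin, against vehicle controls. Colon was homogenised in phosphate buffer pH 6.0 with 0.5% hexadecyltrimethyl ammonium, then sonicated and freeze-thawed. Supernatant was reacted with o-dianisidine 1 mg/ml and H2O2 0.0005%, and OD read at 450 nm. Results were normalised to Bradford protein; n = 10.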

Structure (SMILES)	inhibition in vivo at 10 mg/kg [%]
CCCCCn1c(=O)sc2cc(C(=O)C34CC5CC(CC(C5)C3)C4)ccc21	43

tested on: Mus musculus; assay: Anti-inflammatory activity in C57BL6 mouse model of DSS-induced acute colitis assessed colon weight/size ratio at 10 mg/kg, ip measured on day 9 (reference value: 0.050 +/- 0.0014); type: functional; details: not given

Structure (SMILES)	Ratio
CCCCCn1c(=O)sc2cc(C(=O)C34CC5CC(CC(C5)C3)C4)ccc21	0.044

tested on: Mus musculus; assay: Anti-inflammatory activity in C57BL6 mouse model of DSS-induced acute colitis assessed Sod2 mRNA expression at 10 mg/kg, ip measured on day 9 (reference value: 2 +/- 0.4 a.u.); type: functional; details: not given
Method in brief: (§1)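 Colons came from DSS-colitis C57BL6 mice dosed ip at 10 mg/kg daily in hydroxypropyl-β-cyclodextrin, or given vehicle. Total RNA was extracted and reverse-transcribed. Sod2 and iNos mRNA were measured by SYBR Green RT-qPCR against the PolR2A reference gene. Mean ± SEM, n = 10, Mann-Whitney U test.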

Structure (SMILES)	Activity [a.u.]
CCCCCn1c(=O)sc2cc(C(=O)C34CC5CC(CC(C5)C3)C4)ccc21	1.2

tested on: not listed separately; assay: Aqueous solubility of compound in pH 7.4 PBS after 24 hrs by shake-flask method; type: physicochemical; details: not given
Method in brief: (§2)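 Solubility was measured by shake-flask for 24 h at room temperature in PBS pH 7.4, simulated gastric fluid or simulated intestinal fluid.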

Structure (SMILES)	solubility thermodynamic at 24 h [µM]
CCCCCn1c(=O)sc2cc(C(=O)C34CC5CC(CC(C5)C3)C4)ccc21	1 (≈ 0.384 µg/mL)

target: T1, Cannabinoid receptor 2; assay: Agonist activity at human CB2 receptor expressed in CHO cell membranes assessed as [35S]GTPgammaS binding after 1 hr by beta-counting analysis; type: functional; details: not given

Structure (SMILES)	EC50 [nM]
CCCCCn1c(=O)sc2cc(C(=O)C34CC5CC(CC(C5)C3)C4)ccc21	41.9
CCCCn1c(=O)sc2cc(C(=O)C34CC5CC(CC(C5)C3)C4)ccc21	150
CCCCCn1c(=O)sc2cc(C(=O)C3CCCCC3)ccc21	41.5

tested on: not listed separately; assay: Permeability of the compound across apical side to basolateral side in human Caco2 after 60 mins; type: ADME, cell-based; details: Caco-2, read-out: permeability
Method in brief: (§3)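 Caco-2 monolayers were dosed apical-to-basolateral and basolateral-to-apical, pH 6.5/7.4, at 37°C. Samples were taken at 0 and 60 min, and permeability reported in 10^-6 cm/s.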

Structure (SMILES)	Papp A→B at 1 h [×10⁻⁶ cm/s]
CCCCCn1c(=O)sc2cc(C(=O)C34CC5CC(CC(C5)C3)C4)ccc21	1.8

tested on: not listed separately; assay: Aqueous solubility of compound in stimulated intestinal fluid after 24 hrs by shake-flask method; type: physicochemical; details: simulated intestinal fluid; method in brief: as §2

Structure (SMILES)	solubility thermodynamic at 24 h [µM]
CCCCCn1c(=O)sc2cc(C(=O)C34CC5CC(CC(C5)C3)C4)ccc21	107 (≈ 41.2 µg/mL)

tested on: not listed separately; assay: Protein binding in human plasma assessed as drug recovery after 4 hrs by equilibrium dialysis method; type: ADME, cell-free; details: read-out: Drug recovery
Method in brief: (§4)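 Human plasma protein binding was measured by equilibrium dialysis, 4 h at 37°C. Both % bound and % recovery were reported.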

Structure (SMILES)	recovery at 4 h [%]
CCCCCn1c(=O)sc2cc(C(=O)C34CC5CC(CC(C5)C3)C4)ccc21	100

tested on: not listed separately; assay: Stability in human liver microsomes assessed as compound remaining at 0.1 mg/ml after 60 mins; type: ADME, Microsome; details: read-out: Stability
Method in brief: (§5)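 Incubation with human liver microsomes at 0.1 mg/mL, 37°C, sampled at 0 and 60 min. Outputs were % remaining at 60 min, half-life and intrinsic clearance in μL/min/mg.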

Structure (SMILES)	remaining at 1 h [%]
CCCCCn1c(=O)sc2cc(C(=O)C34CC5CC(CC(C5)C3)C4)ccc21	43

tested on: not listed separately; assay: Permeability of the compound across basolateral side to apical side in human Caco2 after 60 mins; type: ADME, cell-based; details: Caco-2, read-out: permeability; method in brief: as §3

Structure (SMILES)	Papp B→A at 1 h [×10⁻⁶ cm/s]
CCCCCn1c(=O)sc2cc(C(=O)C34CC5CC(CC(C5)C3)C4)ccc21	1.3

species: Homo sapiens; assay: Selectivity index, ratio of Ki for human CB1 receptor expressed in CHO cell membranes to Ki for human CB2 receptor expressed in CHO cell membranes; type: cell-based; details: not given

Structure (SMILES)	Ratio Ki
CCCCCn1c(=O)sc2cc(C(=O)C34CC5CC(CC(C5)C3)C4)ccc21	46
CCCCn1c(=O)sc2cc(C(=O)C34CC5CC(CC(C5)C3)C4)ccc21	30
CCCCCn1c(=O)sc2cc(C(=O)C3CCCCC3)ccc21	> 20
CCCCCn1c(=O)sc2cc(CC34CC5CC(CC(C5)C3)C4)ccc21	4

tested on: not listed separately; assay: Efflux ratio of permeability in human Caco2 after 60 mins; type: ADME, cell-based; details: Caco-2
Method in brief: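 Run by a contract lab. Compound incubated with the Caco-2 cell line at 37 °C, pH 6.5/7.4, sampled at 0 and 60 min. Apparent permeability measured A-B and B-A, and the efflux ratio taken as (B-A)/(A-B).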

Structure (SMILES)	efflux ratio at 1 h
CCCCCn1c(=O)sc2cc(C(=O)C34CC5CC(CC(C5)C3)C4)ccc21	0.7

tested on: not listed separately; assay: Intrinsic clearance in human liver microsomes at 0.1 mg/ml after 60 mins; type: ADME, Microsome; details: read-out: CLH; method in brief: as §5

Structure (SMILES)	microsomal CLint [µL/min/mg]
CCCCCn1c(=O)sc2cc(C(=O)C34CC5CC(CC(C5)C3)C4)ccc21	146

tested on: Mus musculus; assay: Anti-inflammatory activity in C57BL6 mouse model of DSS-induced acute colitis assessed as body weight change at 10 mg/kg, ip measured on day 9 (reference value: 79.5 +/- 1.8%); type: functional; details: not given

Structure (SMILES)	Activity [%]
CCCCCn1c(=O)sc2cc(C(=O)C34CC5CC(CC(C5)C3)C4)ccc21	85.9

target: T1, Cannabinoid receptor 2; assay: Displacement of [3H]-CP-55940 from human CB2 receptor expressed in CHO cell membranes at 10 uM after 1 hr by beta-counting analysis; details: not given
Method in brief: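 Competition binding to hCB2-CHO membranes (40 μg) with [3H]-CP-55,940 1 nM in Tris-HCl/MgCl2/EDTA/0.5% BSA buffer, pH 7.4, 1 h at 30°C. Final DMSO was below 0.1%. Filtration on GF/B, then β-count; HU-210 10 µM defined nonspecific binding. Compounds were first screened at 10 μM.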

Structure (SMILES)	inhibition [%]
CCCCCn1c(=O)sc2cc(C(=O)NC34CC5CC(CC(C5)C3)C4)ccc21	> 60
CCCCCn1c(=O)sc2cc(C(=O)C34CC5CC(CC(C5)C3)C4)ccc21	> 60
CCCCn1c(=O)sc2cc(C(=O)C34CC5CC(CC(C5)C3)C4)ccc21	> 60
CCCCCn1c(=O)sc2ccc(C(=O)C34CC5CC(CC(C5)C3)C4)cc21	> 60
CCCCCn1c(=O)sc2ccc(C(=O)C3CCCCC3)cc21	> 60
CCCCCn1c(=O)sc2cc(NC(=O)C34CC5CC(CC(C5)C3)C4)ccc21	> 60
CCCCCn1c(=O)sc2cc(C(=O)C3CCCCC3)ccc21	> 60
CCCCCn1c(=O)sc2cc(C(=O)C3C(C)(C)C3(C)C)ccc21	> 60
CCCCCn1c(=O)oc2cc(C(=O)C3C(C)(C)C3(C)C)ccc21	> 60
CCCCCn1c(=O)sc2ccc(C(=O)C3C(C)(C)C3(C)C)cc21	> 60
CCCCCn1c(=O)oc2cc(C(=O)C34CC5CC(CC(C5)C3)C4)ccc21	> 60
CC(Cn1c(=O)sc2cc(C(=O)C34CC5CC(CC(C5)C3)C4)ccc21)N(C)C (centres undefined)	> 60
CCCCCn1c(=O)sc2cc(CC34CC5CC(CC(C5)C3)C4)ccc21	> 60

tested on: HT-29; assay: Cytotoxicity against human HT-29 cells at 10 uM after 72 hrs by MTS assay relative to control; type: cell-based; details: ht-29, 72 h
Method in brief: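 HT29 cells were grown in DMEM-Glutamax with 10% FBS at 37°C and 5% CO2. They were seeded at 3000 cells/well in triplicate and allowed 24 h. Compounds were added at 10 μM with DMSO below 0.1%, for 72 h. Read-out was the MTS colorimetric test, given as % proliferation inhibition from ≥4 experiments in duplicate.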

Structure (SMILES)	Activity [%]
CCCCCn1c(=O)sc2cc(C(=O)C34CC5CC(CC(C5)C3)C4)ccc21	0
CCCCn1c(=O)sc2cc(C(=O)C34CC5CC(CC(C5)C3)C4)ccc21	0
CCCCCn1c(=O)sc2cc(C(=O)C3CCCCC3)ccc21	67

tested on: not listed separately; assay: Half life in human liver microsomes at 0.1 mg/ml after 60 mins; type: ADME, Microsome; details: not given; method in brief: as §5

Structure (SMILES)	half-life [min]
CCCCCn1c(=O)sc2cc(C(=O)C34CC5CC(CC(C5)C3)C4)ccc21	48

tested on: not listed separately; assay: Aqueous solubility of compound in stimulated gastric fluid after 24 hrs by shake-flask method; type: physicochemical; details: simulated gastric fluid; method in brief: as §2

Structure (SMILES)	solubility thermodynamic at 24 h [µM]
CCCCCn1c(=O)sc2cc(C(=O)C34CC5CC(CC(C5)C3)C4)ccc21	183 (≈ 70.3 µg/mL)

target: Cannabinoid receptor 1 (Homo sapiens, UniProt P21554); assay: Displacement of [3H]-CP-55940 from human CB1 receptor expressed in CHO cell membranes after 1 hr by beta-counting analysis; details: not given
Sequence (P21554 whole entry): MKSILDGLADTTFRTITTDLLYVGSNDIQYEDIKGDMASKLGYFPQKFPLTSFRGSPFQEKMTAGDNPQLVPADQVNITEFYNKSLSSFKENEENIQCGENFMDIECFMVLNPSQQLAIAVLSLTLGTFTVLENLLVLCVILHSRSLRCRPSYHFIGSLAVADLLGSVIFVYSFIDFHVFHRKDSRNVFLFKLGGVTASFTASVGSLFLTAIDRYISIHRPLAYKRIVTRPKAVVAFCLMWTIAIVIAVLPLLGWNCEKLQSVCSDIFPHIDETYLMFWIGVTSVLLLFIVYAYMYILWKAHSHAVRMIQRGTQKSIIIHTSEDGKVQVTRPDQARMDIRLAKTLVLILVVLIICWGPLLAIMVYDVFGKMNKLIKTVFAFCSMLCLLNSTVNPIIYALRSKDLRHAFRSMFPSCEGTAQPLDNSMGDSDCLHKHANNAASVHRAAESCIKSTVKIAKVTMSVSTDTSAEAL

Structure (SMILES)	Ki [nM]
CCCCCn1c(=O)sc2cc(C(=O)C34CC5CC(CC(C5)C3)C4)ccc21	627
CCCCn1c(=O)sc2cc(C(=O)C34CC5CC(CC(C5)C3)C4)ccc21	780
CCCCCn1c(=O)sc2cc(C(=O)C3CCCCC3)ccc21	> 1000
CCCCCn1c(=O)sc2cc(CC34CC5CC(CC(C5)C3)C4)ccc21	593

tested on: Mus musculus; assay: Anti-inflammatory activity in C57BL6 mouse model of DSS-induced acute colitis assessed iNos mRNA expression at 10 mg/kg, ip measured on day 9 (reference value: 1 +/- 0.2 a.u.); type: functional; details: not given; method in brief: as §1

Structure (SMILES)	Activity [a.u.]
CCCCCn1c(=O)sc2cc(C(=O)C34CC5CC(CC(C5)C3)C4)ccc21	0.4

tested on: not listed separately; assay: Protein binding in human plasma after 4 hrs by equilibrium dialysis method; type: ADME, cell-free; details: read-out: PPB (converted); method in brief: as §4

Structure (SMILES)	fraction unbound at 4 h
CCCCCn1c(=O)sc2cc(C(=O)C34CC5CC(CC(C5)C3)C4)ccc21	0.11

target: T1, Cannabinoid receptor 2; assay: Agonist activity at human CB2 receptor expressed in CHO cell membranes assessed as [35S]GTPgammaS binding after 1 hr by beta-counting analysis relative to control; type: functional; details: not given
Method in brief: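 Membranes from hCB2-CHO cells, 40 μg protein, in 50 mM Tris-HCl, 3 mM MgCl2, 1 mM EDTA, 100 mM NaCl, 0.1% BSA, pH 7.4, with 20 μM GDP. [35S]-GTPγS was 0.05 nM final, 1 h at 30°C. Filtration on GF/B, then β-counting. Nonspecific binding was set with 100 μM Gpp(NH)p.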

Structure (SMILES)	Emax [%]
CCCCCn1c(=O)sc2cc(C(=O)C34CC5CC(CC(C5)C3)C4)ccc21	157
CCCCn1c(=O)sc2cc(C(=O)C34CC5CC(CC(C5)C3)C4)ccc21	152
CCCCCn1c(=O)sc2cc(C(=O)C3CCCCC3)ccc21	178
